# Measurements published in ChEMBL document CHEMBL1149444, “Discovery of imidazo[1,2-b][1,2,4]triazines as GABA(A) alpha2/3 subtype selective agonists for the treatment of anxiety” (J Med Chem, 2006).
# Legend:
# [1] = molecular target: T1, GABA-A receptor; alpha-1/beta-3/gamma-2 (Homo sapiens, UniProt P14867+P18507+P28472); assay: Displacement of [3H]Ro 15-1788 from recombinant human GABAA alpha-1 receptor plus beta3gamma2 expressed in L(tk-) cells; format: cell-based
# T1 sequence (P14867 whole entry): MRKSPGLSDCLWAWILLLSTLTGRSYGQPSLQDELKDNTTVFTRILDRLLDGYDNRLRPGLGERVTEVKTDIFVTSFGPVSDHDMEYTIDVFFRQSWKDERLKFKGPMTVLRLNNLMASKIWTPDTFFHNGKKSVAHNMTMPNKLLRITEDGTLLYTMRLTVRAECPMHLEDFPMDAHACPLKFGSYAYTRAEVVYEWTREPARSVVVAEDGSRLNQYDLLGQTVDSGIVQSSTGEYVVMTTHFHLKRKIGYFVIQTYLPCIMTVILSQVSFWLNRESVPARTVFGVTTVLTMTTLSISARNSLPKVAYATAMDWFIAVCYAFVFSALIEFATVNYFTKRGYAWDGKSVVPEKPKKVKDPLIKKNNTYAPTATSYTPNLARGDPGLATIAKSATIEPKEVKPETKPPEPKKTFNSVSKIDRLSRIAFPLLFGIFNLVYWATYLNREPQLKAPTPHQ
# T1 sequence (P18507 whole entry): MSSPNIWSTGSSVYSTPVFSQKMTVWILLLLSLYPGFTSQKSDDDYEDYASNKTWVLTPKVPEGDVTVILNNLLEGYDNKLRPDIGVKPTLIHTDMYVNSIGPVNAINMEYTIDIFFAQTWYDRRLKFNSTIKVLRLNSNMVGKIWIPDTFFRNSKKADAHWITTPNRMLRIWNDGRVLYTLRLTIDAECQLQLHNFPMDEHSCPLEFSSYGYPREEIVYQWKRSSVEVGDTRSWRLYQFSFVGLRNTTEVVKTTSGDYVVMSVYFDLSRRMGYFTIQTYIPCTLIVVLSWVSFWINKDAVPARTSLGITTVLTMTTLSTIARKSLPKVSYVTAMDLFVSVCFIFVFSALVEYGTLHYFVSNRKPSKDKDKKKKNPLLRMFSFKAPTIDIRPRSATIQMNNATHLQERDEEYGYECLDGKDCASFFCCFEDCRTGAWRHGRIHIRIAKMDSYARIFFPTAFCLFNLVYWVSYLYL
# T1 sequence (P28472 whole entry): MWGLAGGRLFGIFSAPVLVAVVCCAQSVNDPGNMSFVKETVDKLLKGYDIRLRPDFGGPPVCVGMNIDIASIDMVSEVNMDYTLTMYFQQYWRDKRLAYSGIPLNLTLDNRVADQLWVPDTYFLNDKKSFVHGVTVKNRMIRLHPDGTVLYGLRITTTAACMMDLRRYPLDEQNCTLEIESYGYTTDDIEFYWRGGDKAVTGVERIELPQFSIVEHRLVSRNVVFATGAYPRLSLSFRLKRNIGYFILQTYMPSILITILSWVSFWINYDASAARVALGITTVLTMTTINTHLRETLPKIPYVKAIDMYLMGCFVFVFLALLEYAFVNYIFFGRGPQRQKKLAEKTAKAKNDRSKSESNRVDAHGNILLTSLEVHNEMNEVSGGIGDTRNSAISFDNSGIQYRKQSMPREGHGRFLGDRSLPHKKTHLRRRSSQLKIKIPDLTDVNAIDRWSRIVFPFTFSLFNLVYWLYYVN
# [2] = molecular target: T2, GABA-A receptor; alpha-2/beta-3/gamma-2 (Homo sapiens, UniProt P18507+P28472+P47869); assay: Displacement of [3H] Ro15-1788 from recombinant human GABAA alpha2 receptor plus beta-3-gamma-2 expressed in L(tk-) cells; format: cell-based
# T2 sequence (P18507 whole entry): T1 sequence (P18507 whole entry)
# T2 sequence (P28472 whole entry): T1 sequence (P28472 whole entry)
# T2 sequence (P47869 whole entry): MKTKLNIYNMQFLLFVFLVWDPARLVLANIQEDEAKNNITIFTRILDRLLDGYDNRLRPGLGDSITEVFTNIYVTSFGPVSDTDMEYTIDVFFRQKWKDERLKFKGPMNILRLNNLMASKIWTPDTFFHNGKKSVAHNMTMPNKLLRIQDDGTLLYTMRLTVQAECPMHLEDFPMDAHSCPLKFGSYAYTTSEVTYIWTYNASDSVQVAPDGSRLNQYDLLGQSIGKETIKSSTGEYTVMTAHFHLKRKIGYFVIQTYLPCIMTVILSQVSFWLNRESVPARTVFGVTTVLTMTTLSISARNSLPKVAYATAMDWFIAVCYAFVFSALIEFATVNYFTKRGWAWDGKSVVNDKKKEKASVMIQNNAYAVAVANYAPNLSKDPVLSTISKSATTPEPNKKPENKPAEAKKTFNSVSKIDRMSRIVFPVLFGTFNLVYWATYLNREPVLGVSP
# [3] = molecular target: T3, GABA-A receptor; alpha-3/beta-3/gamma-2 (Homo sapiens) (UniProt P18507+P28472+P34903); assay: Efficacy against recombinant human GABAA alpha3 receptor plus beta-3-gamma-2 expressed in L(tk-) cells by whole cell patch clamp method relative to chlordiazepoxide; format: functional, cell-based
# Procedure, shortened: (§1)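 Whole-cell patch clamp on L(tk-) cells stably expressing the receptor (alpha plus beta3gamma2). GABA applied at an EC20-equivalent concentration. Modulation of the current measured with increasing test concentrations. Efficacy expressed relative to the maximal chlordiazepoxide response (set at 1.00) or as a percentage.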
# [4] = molecular target: T4, GABA-A receptor; alpha-1/beta-3/gamma-2 (Homo sapiens) (UniProt P14867+P18507+P28472); assay: Efficacy against recombinant human GABAA alpha-1 receptor plus beta3gamma2 expressed in L(tk-) cells by whole cell patch clamp method; format: functional, cell-based; procedure, shortened: as §1
# [5] = molecular target: T4, GABA-A receptor; alpha-1/beta-3/gamma-2 (Homo sapiens); assay: Efficacy against recombinant human GABAA alpha1 receptor plus beta3gamma2 expressed in L(tk-) cells by whole cell patch clamp method relative to chlordiazepoxide; format: functional, cell-based; procedure, shortened: as §1
# [6] = Plasma clearance in rat at 1 mg/kg, iv or 1 mg/kg, po; format: ADME, organism-based
# Procedure, shortened: (§2)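 Rat pharmacokinetics after dosing at 1 mg/kg iv and 1 mg/kg po. Plasma clearance in mL/min/kg, half-life in h and volume of distribution in L/kg.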
# [7] = Half life in rat at 1 mg/kg, […] 1 mg/kg, po; format: ADME, organism-based; conditions: in vivo; procedure, shortened: as §2
# [8] = Volume of distribution in rat at 1 mg/kg, iv or 1 mg/kg, po; format: ADME, organism-based; conditions: in vivo, read-out: Vdss; procedure, shortened: as §2
# [9] = molecular target: T4, GABA-A receptor; alpha-1/beta-3/gamma-2 (Homo sapiens); assay: Efficacy against recombinant human GABAA alpha1 receptor plus beta-3-gamma-2 expressed in L(tk-) cells by modulation of chloride ion flux relative to chlordiazepoxide; format: functional, cell-based
# Procedure, shortened: (§3)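 Same L(tk-) lines expressing beta3gamma2 with alpha1 or alpha3. 36Cl ion flux evoked by an EC20-equivalent concentration of GABA, measured in the presence of about 1000 x Ki of test compound. Efficacy expressed relative to the maximal chlordiazepoxide response (1.00). Mean of at least seven independent experiments.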
# [10] = molecular target: T3, GABA-A receptor; alpha-3/beta-3/gamma-2 (Homo sapiens); assay: Efficacy against recombinant human GABAA alpha-3 receptor plus beta3gamma2 expressed in L(tk-) cells by modulation of chloride ion flux relative to chlordiazepoxide; format: functional, cell-based; procedure, shortened: as §3
# [11] = Oral bioavailability in rat at 1 mg/kg, iv or 1 mg/kg, po; format: ADME, organism-based; conditions: in vivo
# Procedure, shortened: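 Pharmacokinetics in rat, dog or rhesus after 1 mg/kg iv and 1 mg/kg po dosing. Plasma clearance (mL/min/kg), half-life (h), volume of distribution (L/kg) and oral bioavailability (%) were derived.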
Compound,Ki [1] [nM],Ki [2] [nM],Efficacy [3] [%],Efficacy [4] [%],Efficacy [5] [%],clearance [6] [mL/min/kg],half-life [7] [h],Vd [8] [L/kg],Efficacy [9] [%],Efficacy [10] [%],bioavailability [11] [%]
N#Cc1cc(F)ccc1-c1cc(-c2cnc3nc(C(F)(F)F)cnn23)ccc1F,0.25,0.8,-6,-13,–,–,–,–,–,–,–
CC(C)(O)c1ccn2c(-c3ccc(F)c(-c4cccnc4)c3)cnc2n1,–,4,–,–,6,–,–,–,–,–,–
Cc1ccn2c(-c3cccc(-c4ccccc4C#N)c3)cnc2c1,–,3.7,55,-10,–,–,–,–,–,–,–
CC(C)(O)c1cnn2c(-c3ccc(F)c(-c4ccc(F)cc4C#N)c3)cnc2n1,1.2,2.1,43,-15,–,1.1,38,3.4,–,–,–
Cc1cnn2c(-c3cccc(-c4ccccc4C#N)c3)cnc2c1,13,19,–,–,–,–,–,–,-20,26,–
Cc1ccn2c(-c3cccc(-c4ccccc4C#N)c3)cnc2n1,0.4,0.4,69,–,7,–,–,–,–,–,–
CCO/N=C(\C)c1ccc2c(c1)ncn2-c1cccc(-c2cccnc2)c1,2,14,99,–,40,–,–,–,–,–,–
CC(C)(O)c1cnn2c(-c3ccc(F)c(-c4c(F)cc(F)cc4C#N)c3)cnc2n1,0.15,1,37,–,0,1,69,5.8,–,–,64
CN1C(=O)CN=C(c2ccccc2)c2cc(Cl)ccc21,–,–,80,–,93,–,–,–,–,–,–
N#Cc1cc(F)ccc1-c1cc(-c2cnc3nc(C(F)(F)F)ccn23)ccc1F,–,0.73,25,–,-3,–,–,–,–,–,–
Cc1cnn2c(-c3cccc(-c4ccccc4C#N)c3)cnc2n1,1.5,1.2,34,-21,–,–,–,–,–,–,–
